Assay results published in ChEMBL document CHEMBL3108704, “Novel endoperoxide-based transmission-blocking antimalarials with liver- and blood-schizontocidal activities” (ACS Med Chem Lett, 2014).
Activity calls are given as the source filed them. No cut-off for these calls is given here.

Columns and labels:
Plasmodium berghei [1] = assay: Antimalarial activity against liver stage of Plasmodium berghei infected in human Huh7 cells after 48 hrs by luciferase assay; type: functional, organism-based; details: Huh-7, 48 h
Plasmodium falciparum = assay: Antimalarial activity against chloroquine-resistant erythrocyte stage of Plasmodium falciparum W2 after 48 hrs; type: functional, organism-based; details: W2, 48 h
Huh-7 = assay: Cytotoxicity against human HuH7 cells assessed as cell viability by Alamar Blue assay; type: cell-based
Plasmodium berghei [2] = assay: Antisporogonic activity against GFP expressing Plasmodium berghei ANKA infected in BALB/c mouse assessed as inhibition of appearance of oocysts in Anopheles gambiae level at 25 umol/kg, ip by microscopic analysis (reference value: 83.6%); type: functional
Plasmodium berghei [3] = assay: Antisporogonic activity against GFP expressing Plasmodium berghei ANKA infected in BALB/c mouse assessed as inhibition of appearance of oocysts in Anopheles gambiae level at 10 umol/kg, ip by microscopic analysis (reference value: 83.6%); type: functional
Mus musculus = assay: Toxicity in Plasmodium berghei ANKA infected C57Bl/6J mouse assessed as adverse reactions at 30 mg/kg, ip qd for 5 days measured on day 5; type: organism-based; parameters: dose 30 mg/kg, route intraperitoneal; details: in vivo, 120 h
How it was run: (§1)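 Male C57Bl/6J mice were infected with GFP-expressing P. berghei ANKA on day 0. From day 4, compound was given i.p. at 30 mg/kg b.w. once daily for 5 consecutive days. Parasitemia was monitored daily by microscopy and flow cytometry. Survival was followed to the end of the experiment, and adverse reactions were recorded.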

Plasmodium berghei [4] = assay: Antimalarial activity against GFP expressing Plasmodium berghei ANKA infected in C57Bl/6J mouse assessed as host survival at 30 mg/kg, ip qd for 5 days measured on day 5; type: functional, organism-based; parameters: dose 30 mg/kg; how it was run: as §1
Plasmodium berghei [5] = assay: Antimalarial activity against GFP expressing Plasmodium berghei ANKA infected in C57Bl/6J mouse assessed as reduction of parasitemia at 30 mg/kg, ip qd for 5 days measured on day 5; type: functional, organism-based; parameters: dose 30 mg/kg; how it was run: as §1
Plasma = assay: Metabolic stability of the compound in 80% human plasma assessed as formation of primaquine and carboxyprimaquine metabolite after 3 days; type: ADME, cell-free; details: 72 h
[6] = Intrinsic clearance in rat liver microsomes at 0.1 uM; type: ADME; details: read-out: CLH
How it was run: (§2)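 Compound was incubated with rat liver microsomes at 37 °C. Half-life and in vitro intrinsic clearance (μL/min/mg protein) were determined, and in vivo hepatic extraction ratio was predicted from them.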

[7] = Half life in rat liver microsomes at 0.1 uM; type: ADME; how it was run: as §2

Compound	IC50 (Plasmodium berghei [1]) [nM]	IC50 (Plasmodium falciparum) [nM]	IC50 (Huh-7) [nM]	inhibition in vivo at 25 µmol/kg (Plasmodium berghei [2]) [%]	inhibition in vivo at 10 µmol/kg (Plasmodium berghei [3]) [%]	Activity (Mus musculus)	Activity (Plasmodium berghei [4])	Activity (Plasmodium berghei [5])	Stability (Plasma)	microsomal CLint at 0.1 µM [6] [µL/min/mg]	half-life at 0.1 µM [7] [min]
C[C@@H]1CC[C@H]2[C@@H](C)C(=O)O[C@@H]3O[C@@]4(C)CC[C@@H]1[C@]32OO4 [ARTEMISININ]	> 10000	8.2									
COc1cc(NC(C)CCCNCc2ccc(CO[C@H]3O[C@@H]4O[C@]5(C)CC[C@H]6[C@H](C)CC[C@@H]([C@H]3C)[C@@]46OO5)cc2)c2ncccc2c1 (stereo not given in full)	155	12.5									
COc1cc(NC(C)CCCNCC[C@H]2O[C@@H]3O[C@]4(C)CC[C@H]5[C@H](C)CC[C@@H]([C@H]2C)[C@@]35OO4)c2ncccc2c1 (stereo not given in full)	> 1000	9.3	32800								
COc1cc(NC(C)CCCNC2CCC3(CC2)OOC2(OO3)C3CC4CC(C3)CC2C4)c2ncccc2c1 (stereo not given)	330	21.6	8200	13.3	36.4						
CCOC(=O)C1CCC2(CC1)OOC1(OO2)C2CC3CC(C2)CC1C3 (stereo not given)	> 10000	128									
COc1cc(NC(C)CCCN)c2ncccc2c1 (stereo not given) [PRIMAQUINE]				2.2	35.5						
COc1cc(NC(C)CCCNC(=O)C[C@H]2O[C@@H]3O[C@]4(C)CC[C@H]5[C@H](C)CC[C@@H]([C@H]2C)[C@@]35OO4)c2ncccc2c1 (stereo not given in full)	523	9.1									
COc1cc(NC(C)CCCNC(=O)CC2CCC3(CC2)OOC2(OO3)C3CC4CC(C3)CC2C4)c2ncccc2c1 (stereo not given)	604	36.5	2570	11.4	66.7						
COc1cc(NC(C)CCCNC(=O)C2CCC3(CC2)OOC2(OO3)C3CC4CC(C3)CC2C4)c2ncccc2c1 (stereo not given)	538	21.1	> 100000	0	68.6	Non-toxic	Active	Active	Stable	133	10
COc1cc(NC(C)CCCNC(=O)c2ccc(CO[C@H]3O[C@@H]4O[C@]5(C)CC[C@H]6[C@H](C)CC[C@@H]([C@H]3C)[C@@]46OO5)cc2)c2ncccc2c1 (stereo not given in full)	67	5.1	73000								
COc1cc(NC(C)CCCNCC2CCC3(CC2)OOC2(OO3)C3CC4CC(C3)CC2C4)c2ncccc2c1 (stereo not given)	> 1000	45.2	5020	5.9	42.9				Stable	51.2	27
